ChEMBL document CHEMBL4118021, “Studies of TAK1-centered polypharmacology with novel covalent TAK1 inhibitors” (Bioorg Med Chem, 2017)
Calls of active or inactive are those of the source. No cut-off for these calls is given here.

Legend:
[1] = biological target: T1, Dual specificity mitogen-activated protein kinase kinase 5 (Homo sapiens) (UniProt Q13163); experiment: Inhibition of human MEK5 (98 to 448 residues) expressed in mammalian expression system assessed as enzyme activity at 10 uM by KINOMEScan assay relative to control; design: scale not given: the % may be the effect or the level left
T1 sequence (whole entry): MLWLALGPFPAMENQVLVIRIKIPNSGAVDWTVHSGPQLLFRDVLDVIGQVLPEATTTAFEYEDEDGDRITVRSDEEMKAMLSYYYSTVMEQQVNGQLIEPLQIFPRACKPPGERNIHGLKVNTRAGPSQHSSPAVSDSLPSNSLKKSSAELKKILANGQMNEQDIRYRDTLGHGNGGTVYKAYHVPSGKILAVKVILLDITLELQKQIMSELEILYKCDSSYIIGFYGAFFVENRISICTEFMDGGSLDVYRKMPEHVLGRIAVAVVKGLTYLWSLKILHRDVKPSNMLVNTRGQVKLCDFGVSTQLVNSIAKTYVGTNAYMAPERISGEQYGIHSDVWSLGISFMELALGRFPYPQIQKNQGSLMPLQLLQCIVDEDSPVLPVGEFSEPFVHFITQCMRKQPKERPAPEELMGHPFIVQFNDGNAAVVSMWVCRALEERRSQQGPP
Procedure, shortened: (§1)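 In vitro ATP-site competition binding assay across a panel of 456 kinases, with compound tested at 1 and 10 μM.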

[2] = biological target: T2, Dual specificity mitogen-activated protein kinase kinase 4 (Homo sapiens) (UniProt P45985); experiment: Inhibition of human MEK4 (84 to 399 residues) expressed in mammalian expression system assessed as enzyme activity at 10 uM by KINOMEScan assay relative to control; design: scale not given: the % may be the effect or the level left; procedure, shortened: as §1
T2 sequence (whole entry): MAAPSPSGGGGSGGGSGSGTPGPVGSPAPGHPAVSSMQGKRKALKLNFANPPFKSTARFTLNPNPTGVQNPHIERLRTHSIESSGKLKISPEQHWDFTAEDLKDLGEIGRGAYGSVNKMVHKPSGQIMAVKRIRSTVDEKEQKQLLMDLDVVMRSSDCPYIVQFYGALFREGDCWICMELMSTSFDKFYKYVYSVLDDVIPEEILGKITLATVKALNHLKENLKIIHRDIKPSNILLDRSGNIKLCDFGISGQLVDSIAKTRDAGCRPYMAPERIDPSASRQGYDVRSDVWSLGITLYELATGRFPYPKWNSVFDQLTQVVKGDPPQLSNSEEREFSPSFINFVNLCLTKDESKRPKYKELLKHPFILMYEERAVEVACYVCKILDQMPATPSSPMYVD

[3] = biological target: Vascular endothelial growth factor receptor 1 (Homo sapiens) (UniProt P17948); experiment: Inhibition of human FLT1 (781 to 1239 residues) expressed in bacterial expression system assessed as enzyme activity at 1 uM by KINOMEScan assay relative to control; design: scale not given: the % may be the effect or the level left; procedure, shortened: as §1
[4] = biological target: Signal recognition particle subunit SRP54 (Homo sapiens) (UniProt P61011); experiment: Binding affinity to SRP54 in human NCI-H358 cells at 1 uM by mass spectrometry based pull down assay; assay type: cell-based
[5] = biological target: Mitogen-activated protein kinase 6 (Homo sapiens) (UniProt Q16659); experiment: Binding affinity to MAPK6 in human NCI-H358 cells at 1 uM by mass spectrometry based pull down assay; assay type: cell-based
[6] = biological target: Translation initiation factor eIF2B subunit gamma (Homo sapiens) (UniProt Q9NR50); experiment: Binding affinity to EIF2B3 in human NCI-H23 cells at 1 uM by mass spectrometry based pull down assay; assay type: cell-based
[7] = biological target: 182 kDa tankyrase-1-binding protein (Homo sapiens) (UniProt Q9C0C2); experiment: Binding affinity to TNKS1BP1 in human NCI-H358 cells at 1 uM by mass spectrometry based pull down assay; assay type: cell-based
[8] = biological target: T-complex protein 1 subunit theta (Homo sapiens) (UniProt P50990); experiment: Binding affinity to CCT8 in human NCI-H23 cells at 1 uM by mass spectrometry based pull down assay; assay type: cell-based
[9] = biological target: Replication factor C subunit 5 (Homo sapiens) (UniProt P40937); experiment: Binding affinity to RFC5 in human NCI-H358 cells at 1 uM by mass spectrometry based pull down assay; assay type: cell-based
[10] = biological target: Nucleoside diphosphate kinase A/B (Homo sapiens) (UniProt P15531+P22392); experiment: Binding affinity to NME1-NME2 in human NCI-H23 cells at 1 uM by mass spectrometry based pull down assay; assay type: cell-based
[11] = biological target: Heterogeneous nuclear ribonucleoprotein D0 (Homo sapiens) (UniProt Q14103); experiment: Binding affinity to HNRNPD in human NCI-H358 cells at 1 uM by mass spectrometry based pull down assay; assay type: cell-based
[12] = biological target: DNA replication licensing factor MCM4 (Homo sapiens) (UniProt P33991); experiment: Binding affinity to MCM4 in human NCI-H358 cells at 1 uM by mass spectrometry based pull down assay; assay type: cell-based
[13] = biological target: Deoxyribose-phosphate aldolase (Homo sapiens) (UniProt Q9Y315); experiment: Binding affinity to DERA in human NCI-H358 cells at 1 uM by mass spectrometry based pull down assay; assay type: cell-based
[14] = biological target: Transcription intermediary factor 1-beta (Homo sapiens) (UniProt Q13263); experiment: Binding affinity to TRIM28 in human NCI-H358 cells at 1 uM by mass spectrometry based pull down assay; assay type: cell-based
[15] = biological target: Epithelial splicing regulatory protein 1 (Homo sapiens) (UniProt Q6NXG1); experiment: Binding affinity to ESRP1 in human NCI-H358 cells at 1 uM by mass spectrometry based pull down assay; assay type: cell-based
[16] = biological target: T3, Aurora kinase A (Homo sapiens) (UniProt O14965); experiment: Binding affinity to AURKA in human NCI-H358 cells at 1 uM by mass spectrometry based pull down assay; assay type: cell-based
T3 sequence (whole entry): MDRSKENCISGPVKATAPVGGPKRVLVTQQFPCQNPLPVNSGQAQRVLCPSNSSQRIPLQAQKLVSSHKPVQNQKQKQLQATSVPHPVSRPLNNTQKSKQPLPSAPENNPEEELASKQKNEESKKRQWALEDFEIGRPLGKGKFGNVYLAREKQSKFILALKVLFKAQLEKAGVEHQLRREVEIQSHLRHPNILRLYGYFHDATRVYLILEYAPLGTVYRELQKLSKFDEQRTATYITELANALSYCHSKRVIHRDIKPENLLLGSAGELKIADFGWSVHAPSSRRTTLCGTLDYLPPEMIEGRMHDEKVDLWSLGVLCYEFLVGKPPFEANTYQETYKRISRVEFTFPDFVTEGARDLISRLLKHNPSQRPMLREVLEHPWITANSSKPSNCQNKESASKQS

[17] = biological target: Peroxiredoxin-6 (Homo sapiens) (UniProt P30041); experiment: Binding affinity to PRDX6 in human NCI-H23 cells at 1 uM by mass spectrometry based pull down assay; assay type: cell-based
[18] = biological target: RuvB-like 2 (Homo sapiens) (UniProt Q9Y230); experiment: Binding affinity to RUVBL2 in human NCI-H358 cells at 1 uM by mass spectrometry based pull down assay; assay type: cell-based
[19] = biological target: Interleukin enhancer-binding factor 2 (Homo sapiens) (UniProt Q12905); experiment: Binding affinity to ILF2 in human NCI-H23 cells at 1 uM by mass spectrometry based pull down assay; assay type: cell-based
Sequence of Interleukin enhancer-binding factor 2 (Homo sapiens) (Q12905 whole entry): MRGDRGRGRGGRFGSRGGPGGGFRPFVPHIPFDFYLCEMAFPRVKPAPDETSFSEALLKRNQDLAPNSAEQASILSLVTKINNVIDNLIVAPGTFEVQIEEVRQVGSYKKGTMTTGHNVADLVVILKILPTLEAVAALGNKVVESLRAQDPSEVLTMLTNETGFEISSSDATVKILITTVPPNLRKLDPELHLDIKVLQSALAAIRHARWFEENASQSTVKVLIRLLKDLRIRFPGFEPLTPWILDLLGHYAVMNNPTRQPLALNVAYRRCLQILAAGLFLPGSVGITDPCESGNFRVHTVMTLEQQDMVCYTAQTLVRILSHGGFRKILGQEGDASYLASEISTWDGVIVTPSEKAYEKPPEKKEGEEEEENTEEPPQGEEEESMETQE

Sequence of Mitogen-activated protein kinase 6 (Homo sapiens) (Q16659 whole entry): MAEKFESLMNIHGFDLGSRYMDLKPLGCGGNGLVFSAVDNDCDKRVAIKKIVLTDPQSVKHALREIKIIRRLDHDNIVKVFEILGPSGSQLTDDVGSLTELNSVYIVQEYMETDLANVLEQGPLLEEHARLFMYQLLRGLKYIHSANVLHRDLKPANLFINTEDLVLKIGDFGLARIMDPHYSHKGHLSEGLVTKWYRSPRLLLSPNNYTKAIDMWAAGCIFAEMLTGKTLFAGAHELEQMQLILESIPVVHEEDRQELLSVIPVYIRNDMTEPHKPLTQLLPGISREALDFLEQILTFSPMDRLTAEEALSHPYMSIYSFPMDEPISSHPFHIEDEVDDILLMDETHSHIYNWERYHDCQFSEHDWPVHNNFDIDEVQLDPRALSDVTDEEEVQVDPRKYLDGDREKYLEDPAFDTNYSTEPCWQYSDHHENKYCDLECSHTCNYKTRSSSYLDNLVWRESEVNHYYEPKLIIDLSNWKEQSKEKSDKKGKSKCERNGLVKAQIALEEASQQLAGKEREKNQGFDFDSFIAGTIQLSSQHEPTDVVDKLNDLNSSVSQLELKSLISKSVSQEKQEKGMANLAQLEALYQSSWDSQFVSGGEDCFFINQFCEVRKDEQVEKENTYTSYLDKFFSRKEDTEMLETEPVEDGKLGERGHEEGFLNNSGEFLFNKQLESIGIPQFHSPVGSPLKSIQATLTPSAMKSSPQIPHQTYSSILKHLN
Sequence of Translation initiation factor eIF2B subunit gamma (Homo sapiens) (Q9NR50 whole entry): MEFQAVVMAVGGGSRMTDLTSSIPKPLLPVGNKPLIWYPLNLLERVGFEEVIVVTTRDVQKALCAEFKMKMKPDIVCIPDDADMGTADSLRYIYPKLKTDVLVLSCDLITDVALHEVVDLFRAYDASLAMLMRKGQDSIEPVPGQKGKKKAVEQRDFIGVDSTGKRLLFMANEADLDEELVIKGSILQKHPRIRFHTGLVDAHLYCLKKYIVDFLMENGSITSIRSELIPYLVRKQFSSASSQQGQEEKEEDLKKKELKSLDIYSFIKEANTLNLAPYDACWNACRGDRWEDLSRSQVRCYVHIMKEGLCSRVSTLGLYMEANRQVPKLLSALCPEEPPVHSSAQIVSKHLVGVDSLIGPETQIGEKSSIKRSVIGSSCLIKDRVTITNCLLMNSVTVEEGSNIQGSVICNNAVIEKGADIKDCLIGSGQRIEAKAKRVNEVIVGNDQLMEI
Sequence of Epithelial splicing regulatory protein 1 (Homo sapiens) (Q6NXG1 whole entry): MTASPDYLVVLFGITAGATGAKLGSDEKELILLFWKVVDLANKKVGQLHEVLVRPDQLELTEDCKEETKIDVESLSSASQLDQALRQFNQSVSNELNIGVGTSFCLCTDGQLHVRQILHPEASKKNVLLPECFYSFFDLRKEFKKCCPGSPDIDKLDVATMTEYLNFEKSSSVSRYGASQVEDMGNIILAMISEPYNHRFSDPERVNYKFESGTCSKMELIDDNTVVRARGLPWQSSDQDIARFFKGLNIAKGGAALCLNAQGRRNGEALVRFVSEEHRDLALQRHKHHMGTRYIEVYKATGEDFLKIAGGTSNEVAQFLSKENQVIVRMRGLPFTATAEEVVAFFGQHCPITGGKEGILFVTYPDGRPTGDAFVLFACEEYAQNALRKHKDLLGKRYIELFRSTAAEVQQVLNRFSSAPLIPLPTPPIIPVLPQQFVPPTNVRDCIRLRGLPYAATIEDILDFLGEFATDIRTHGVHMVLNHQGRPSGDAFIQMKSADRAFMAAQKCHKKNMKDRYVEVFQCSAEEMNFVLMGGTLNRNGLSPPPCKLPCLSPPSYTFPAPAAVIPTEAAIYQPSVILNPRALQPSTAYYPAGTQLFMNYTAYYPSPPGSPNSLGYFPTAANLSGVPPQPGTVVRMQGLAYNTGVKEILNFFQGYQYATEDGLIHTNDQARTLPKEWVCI
Sequence of Deoxyribose-phosphate aldolase (Homo sapiens) (Q9Y315 whole entry): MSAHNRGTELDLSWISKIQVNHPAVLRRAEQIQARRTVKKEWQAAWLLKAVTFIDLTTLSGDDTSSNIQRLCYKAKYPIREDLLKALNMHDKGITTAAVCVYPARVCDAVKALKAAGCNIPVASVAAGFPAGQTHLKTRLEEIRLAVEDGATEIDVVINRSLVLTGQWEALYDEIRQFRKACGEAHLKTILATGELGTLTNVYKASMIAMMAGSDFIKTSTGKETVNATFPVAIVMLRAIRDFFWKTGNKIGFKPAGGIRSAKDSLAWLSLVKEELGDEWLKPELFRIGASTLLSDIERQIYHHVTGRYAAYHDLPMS
Sequence of DNA replication licensing factor MCM4 (Homo sapiens) (P33991 whole entry): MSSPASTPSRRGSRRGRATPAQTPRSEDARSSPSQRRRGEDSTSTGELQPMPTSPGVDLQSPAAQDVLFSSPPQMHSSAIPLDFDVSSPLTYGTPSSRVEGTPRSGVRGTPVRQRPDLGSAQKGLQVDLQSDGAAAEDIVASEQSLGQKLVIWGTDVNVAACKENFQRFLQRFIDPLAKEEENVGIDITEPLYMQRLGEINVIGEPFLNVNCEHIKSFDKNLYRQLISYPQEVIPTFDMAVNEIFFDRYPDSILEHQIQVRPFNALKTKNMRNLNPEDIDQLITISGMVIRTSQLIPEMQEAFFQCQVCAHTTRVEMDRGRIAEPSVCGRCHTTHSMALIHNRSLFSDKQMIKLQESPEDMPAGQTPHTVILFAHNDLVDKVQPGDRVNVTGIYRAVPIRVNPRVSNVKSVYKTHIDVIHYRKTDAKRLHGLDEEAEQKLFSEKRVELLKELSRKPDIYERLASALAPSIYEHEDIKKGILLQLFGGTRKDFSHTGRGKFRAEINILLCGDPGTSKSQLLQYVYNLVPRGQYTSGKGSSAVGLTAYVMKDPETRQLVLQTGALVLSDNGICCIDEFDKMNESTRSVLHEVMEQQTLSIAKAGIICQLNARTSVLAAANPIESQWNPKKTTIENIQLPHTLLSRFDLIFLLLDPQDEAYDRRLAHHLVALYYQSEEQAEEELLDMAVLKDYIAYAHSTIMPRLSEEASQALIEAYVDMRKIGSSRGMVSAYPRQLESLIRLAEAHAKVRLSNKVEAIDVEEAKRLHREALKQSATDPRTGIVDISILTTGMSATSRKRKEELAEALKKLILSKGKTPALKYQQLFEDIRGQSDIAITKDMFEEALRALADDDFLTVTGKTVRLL
Sequence of RuvB-like 2 (Homo sapiens) (Q9Y230 whole entry): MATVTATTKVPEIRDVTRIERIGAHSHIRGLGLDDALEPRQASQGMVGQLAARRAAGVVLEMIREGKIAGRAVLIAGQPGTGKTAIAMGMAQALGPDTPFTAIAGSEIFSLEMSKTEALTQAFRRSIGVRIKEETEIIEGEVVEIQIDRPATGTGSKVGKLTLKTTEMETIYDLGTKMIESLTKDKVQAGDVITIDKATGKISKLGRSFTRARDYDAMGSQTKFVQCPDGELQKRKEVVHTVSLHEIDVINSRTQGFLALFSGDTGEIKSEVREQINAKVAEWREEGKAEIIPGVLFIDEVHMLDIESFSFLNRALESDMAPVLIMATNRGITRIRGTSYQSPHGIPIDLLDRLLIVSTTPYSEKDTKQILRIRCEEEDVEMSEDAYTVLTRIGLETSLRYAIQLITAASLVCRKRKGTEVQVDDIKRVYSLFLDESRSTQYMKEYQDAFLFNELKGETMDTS
Sequence of Transcription intermediary factor 1-beta (Homo sapiens) (Q13263 whole entry): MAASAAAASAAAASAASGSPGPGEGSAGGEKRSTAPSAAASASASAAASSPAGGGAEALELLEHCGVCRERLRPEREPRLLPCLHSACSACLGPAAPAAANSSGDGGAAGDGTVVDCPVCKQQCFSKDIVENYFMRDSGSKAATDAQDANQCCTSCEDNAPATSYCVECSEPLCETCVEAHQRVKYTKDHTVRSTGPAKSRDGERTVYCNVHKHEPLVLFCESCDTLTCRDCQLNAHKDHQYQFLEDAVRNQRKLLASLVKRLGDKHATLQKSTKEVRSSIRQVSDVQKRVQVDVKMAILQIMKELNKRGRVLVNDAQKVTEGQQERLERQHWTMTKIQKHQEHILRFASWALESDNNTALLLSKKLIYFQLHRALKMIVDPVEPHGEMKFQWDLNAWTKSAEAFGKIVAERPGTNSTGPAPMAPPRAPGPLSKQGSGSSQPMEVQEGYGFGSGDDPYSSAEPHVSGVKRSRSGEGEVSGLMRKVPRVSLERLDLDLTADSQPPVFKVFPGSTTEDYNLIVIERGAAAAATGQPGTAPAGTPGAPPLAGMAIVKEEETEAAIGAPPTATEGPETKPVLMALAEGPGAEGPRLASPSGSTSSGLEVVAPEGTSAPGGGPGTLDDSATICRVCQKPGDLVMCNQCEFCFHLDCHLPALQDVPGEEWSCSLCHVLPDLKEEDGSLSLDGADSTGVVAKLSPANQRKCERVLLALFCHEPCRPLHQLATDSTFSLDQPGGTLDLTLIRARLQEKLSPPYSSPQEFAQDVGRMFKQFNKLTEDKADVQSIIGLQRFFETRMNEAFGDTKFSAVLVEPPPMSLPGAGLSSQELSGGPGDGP
Sequence of Peroxiredoxin-6 (Homo sapiens) (P30041 whole entry): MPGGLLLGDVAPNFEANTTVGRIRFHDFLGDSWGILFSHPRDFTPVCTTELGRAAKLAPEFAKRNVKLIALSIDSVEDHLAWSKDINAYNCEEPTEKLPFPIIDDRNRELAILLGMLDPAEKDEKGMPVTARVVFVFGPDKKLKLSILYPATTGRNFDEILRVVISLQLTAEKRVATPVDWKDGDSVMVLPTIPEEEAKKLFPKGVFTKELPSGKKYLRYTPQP

Compound	Activity [1] [%]	Activity [2] [%]	Activity [3] [%]	Activity [4]	Activity [5]	Activity [6]	Activity [7]	Activity [8]	Activity [9]	Activity [10]	Activity [11]	Activity [12]	Activity [13]	Activity [14]	Activity [15]	Activity [16]	Activity [17]	Activity [18]	Activity [19]
COc1cc(O)c2c(c1)/C=C/C[C@H](O)[C@H](O)C(=O)/C=C\C[C@H](C)OC2=O	0.1	0.35	16	–	–	–	–	–	–	–	–	–	–	–	–	–	–	–	–
C=CC(=O)Nc1ccccc1Nc1nc(Nc2ccc(N3CCN(CCOCCOCCOCCNC(=O)CCCC[C@@H]4SC[C@@H]5NC(=O)N[C@@H]54)CC3)cc2)ncc1Cl	–	–	–	Active	Active	Active	Active	Active	Active	Active	Active	Active	Active	Active	Active	Active	Active	Active	Active
